In ChEMBL document CHEMBL1129260, “Evaluation of the stability and animal biodistribution of gadolinium (III) benzylamine-derivatized diethylenetriaminepentaacetic acid” (J Med Chem, 1996):

Experiments:
Conditions in all cases: in vivo
Rattus norvegicus [1] = organism: Rattus norvegicus; test: Biodistribution of Gd-LDTA (conjugated with galactose BSA) protein using [111In]- in mature female Sprague-Dawley rat bone after injecting for 48 hour.; type: ADME, organism-based, Bone element
In short: (§1)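 Conjugate of SCN-LDTPA with BSA, mannosylated BSA or galactosylated BSA (10 equiv chelate, pH 9 bicine, RT 24 h; FPLC-purified) was labelled with 340 μCi 111In acetate at pH 5.5 for 45 min. It was then gel-filtered (Biospin-6) and checked for purity by FPLC. Mature female Sprague-Dawley rats received 19 μg of conjugate. Four rats per time point (1, 4, 24, 48 h) were killed; blood, liver, bone, kidney and colon were taken and %ID/organ was calculated.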

Rattus norvegicus [2] = organism: Rattus norvegicus; test: Biodistribution of In-LDTA (conjugated with galactose BSA)protein using [111In]- in mature female Sprague-Dawley rat colon after injecting for 1 hour.; type: ADME, organism-based
In short: (§2)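 SCN-LDTPA was coupled (pH 9 bicine, 24 h, RT) to BSA, mannosylated BSA or galactosylated BSA and FPLC-purified. The conjugate (400 μg) was labeled with 340 μCi 111In acetate at pH 5.5 for 45 min and gel-filtered. Mature female Sprague-Dawley rats received 19 μg of conjugate; four rats per time point. Blood, liver, bone, kidney and colon were taken and reported as %ID/organ.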

Rattus norvegicus [3] = organism: Rattus norvegicus; test: Biodistribution of In-LDTA (conjugated with galactose BSA)protein using [111In]- in mature female Sprague-Dawley rat bone after injecting for 1 hour.; type: ADME, organism-based, Bone element; in short: as §2
Rattus norvegicus [4] = organism: Rattus norvegicus; test: Biodistribution of Gd-LDTA (conjugated with galactose BSA) protein using [111In]- in mature female Sprague-Dawley rat colon after injecting for 24 hour.; type: ADME, organism-based; in short: as §1
Rattus norvegicus [5] = organism: Rattus norvegicus; test: Biodistribution of Gd-LDTA (conjugated with galactose BSA) protein using [111In]- in mature female Sprague-Dawley rat blood after injecting for 1 hour.; type: ADME, organism-based; in short: as §1
Rattus norvegicus [6] = organism: Rattus norvegicus; test: Biodistribution of In-LDTA (conjugated with mannoseBSA) protein using [111In]- in mature female Sprague-Dawley rat colon after injecting for 48 hour.; type: ADME, organism-based; in short: as §2
Rattus norvegicus [7] = organism: Rattus norvegicus; test: Biodistribution of Gd-LDTA (conjugated with mannose BSA) protein using [111In]- in mature female Sprague-Dawley rat liver after injecting for 48 hour.; type: ADME, organism-based
Rattus norvegicus [8] = organism: Rattus norvegicus; test: Biodistribution of Gd-LDTA (conjugated with galactose BSA) protein using [111In]- in mature female Sprague-Dawley rat liver after injecting for 1 hour.; type: ADME, organism-based; in short: as §1
Rattus norvegicus [9] = organism: Rattus norvegicus; test: Biodistribution of In-LDTA (conjugated with BSA) protein using [111In]- in mature female Sprague-Dawley rat bone after injecting for 4 hour.; type: ADME, organism-based, Bone element; in short: as §2
Rattus norvegicus [10] = organism: Rattus norvegicus; test: Biodistribution of Gd-LDTA (conjugated with galactose BSA) protein using [111In]- in mature female Sprague-Dawley rat colon after injecting for 4 hour.; type: ADME, organism-based; in short: as §1
Rattus norvegicus [11] = organism: Rattus norvegicus; test: Biodistribution of In-LDTA (conjugated with galactose BSA)protein using [111In]- in mature female Sprague-Dawley rat bone after injecting for 4 hour.; type: ADME, organism-based, Bone element; in short: as §2
Rattus norvegicus [12] = organism: Rattus norvegicus; test: Biodistribution of Gd-LDTA (conjugated with mannose BSA) protein using [111In]- in mature female Sprague-Dawley rat bone after injecting for 48 hour.; type: ADME, organism-based, Bone element; in short: as §1
Rattus norvegicus [13] = organism: Rattus norvegicus; test: Biodistribution of Gd-DTA (conjugated with BSA) protein using [111In]- in mature female Sprague-Dawley rat colon after injecting for 48 hour.; type: ADME, organism-based; in short: as §1
Rattus norvegicus [14] = organism: Rattus norvegicus; test: Biodistribution of In-LDTA (conjugated with galactose BSA)protein using [111In]- in mature female Sprague-Dawley rat kidney after injecting for 4 hour.; type: ADME, organism-based; in short: as §2
Rattus norvegicus [15] = organism: Rattus norvegicus; test: Biodistribution of In-LDTA (conjugated with mannoseBSA) protein using [111In]- in mature female Sprague-Dawley rat liver after injecting for 48 hr.; type: ADME, organism-based; in short: as §2
Rattus norvegicus [16] = organism: Rattus norvegicus; test: Biodistribution of Gd-LDTA (conjugated with mannose BSA) protein using [111In]- in mature female Sprague-Dawley rat colon after injecting for 96 hour.; type: ADME, organism-based
Rattus norvegicus [17] = organism: Rattus norvegicus; test: Biodistribution of Gd-LDTA (conjugated with mannose BSA) protein using [111In]- in mature female Sprague-Dawley rat bone marrow after injecting for 48 hour.; type: ADME, organism-based
Rattus norvegicus [18] = organism: Rattus norvegicus; test: Biodistribution of Gd-DTA (conjugated with BSA)protein using [111In]- in mature female Sprague-Dawley rat liver after injecting for 4 hour.; type: ADME, organism-based; in short: as §1
Rattus norvegicus [19] = organism: Rattus norvegicus; test: Biodistribution of Gd-LDTA (conjugated with mannose BSA) protein using [111In]- in mature female Sprague-Dawley rat blood after injecting for 48 hour.; type: ADME, organism-based; in short: as §1
Rattus norvegicus [20] = organism: Rattus norvegicus; test: Biodistribution of Gd-LDTA (conjugated with mannose BSA) protein using [111In]- in mature female Sprague-Dawley rat bone marrow after injecting for 24 hour.; type: ADME, organism-based
Rattus norvegicus [21] = organism: Rattus norvegicus; test: Biodistribution of Gd-LDTA (conjugated with mannose BSA) protein using [111In]- in mature female Sprague-Dawley rat bone after injecting for 4 hour.; type: ADME, organism-based, Bone element; in short: as §1
Rattus norvegicus [22] = organism: Rattus norvegicus; test: Biodistribution of Gd-LDTA (conjugated with galactose BSA) protein using [111In]- in mature female Sprague-Dawley rat kidney after injecting for 1 hour.; type: ADME, organism-based; in short: as §1
Rattus norvegicus [23] = organism: Rattus norvegicus; test: Biodistribution of Gd-LDTA (conjugated with mannose BSA) protein using [111In]- in mature female Sprague-Dawley rat bone after injecting for 1 hour.; type: ADME, organism-based, Bone element; in short: as §1
Rattus norvegicus [24] = organism: Rattus norvegicus; test: Biodistribution of Gd-LDTA (conjugated with galactose BSA) protein using [111In]- in mature female Sprague-Dawley rat kidney after injecting for 4 hour.; type: ADME, organism-based; in short: as §1
Rattus norvegicus [25] = organism: Rattus norvegicus; test: Biodistribution of In-LDTA (conjugated with mannoseBSA) protein using [111In]- in mature female Sprague-Dawley rat bone after injecting for 24 hour.; type: ADME, organism-based, Bone element; in short: as §2
Rattus norvegicus [26] = organism: Rattus norvegicus; test: Biodistribution of Gd-LDTA (conjugated with galactose BSA) protein using [111In]- in mature female Sprague-Dawley rat blood after injecting for 24 hour.; type: ADME, organism-based; in short: as §1
Rattus norvegicus [27] = organism: Rattus norvegicus; test: Biodistribution of In-LDTA (conjugated with mannoseBSA) protein using [111In]- in mature female Sprague-Dawley rat kidney after injecting for 48 hour.; type: ADME, organism-based; in short: as §2
Rattus norvegicus [28] = organism: Rattus norvegicus; test: Biodistribution of Gd-LDTA (conjugated with mannose BSA) protein using [111In]- in mature female Sprague-Dawley rat colon after injecting for 4 hour.; type: ADME, organism-based; in short: as §1
Rattus norvegicus [29] = organism: Rattus norvegicus; test: Biodistribution of Gd-DTA (conjugated with BSA)protein using [111In]- in mature female Sprague-Dawley rat bone after injecting for 4 hour.; type: ADME, organism-based, Bone element; in short: as §1
Rattus norvegicus [30] = organism: Rattus norvegicus; test: Biodistribution of Gd-LDTA (conjugated with galactose BSA) protein using [111In]- in mature female Sprague-Dawley rat bone marrow after injecting for 4 hour.; type: ADME, organism-based
Rattus norvegicus [31] = organism: Rattus norvegicus; test: Biodistribution of Gd-LDTA (conjugated with galactose BSA) protein using [111In]- in mature female Sprague-Dawley rat liver after injecting for 48 hour.; type: ADME, organism-based; in short: as §1
Rattus norvegicus [32] = organism: Rattus norvegicus; test: Biodistribution of In-LDTA (conjugated with galactose BSA)protein using [111In]- in mature female Sprague-Dawley rat liver after injecting for 1 hour.; type: ADME, organism-based; in short: as §2
Rattus norvegicus [33] = organism: Rattus norvegicus; test: Biodistribution of In-LDTA (conjugated with mannoseBSA) protein using [111In]- in mature female Sprague-Dawley rat liver after injecting for 4 hour.; type: ADME, organism-based; in short: as §2
Rattus norvegicus [34] = organism: Rattus norvegicus; test: Biodistribution of In-LDTA (conjugated with galactose BSA)protein using [111In]- in mature female Sprague-Dawley rat kidney after injecting for 1 hour.; type: ADME, organism-based; in short: as §2
Rattus norvegicus [35] = organism: Rattus norvegicus; test: Biodistribution of Gd-LDTA (conjugated with galactose BSA) protein using [111In]- in mature female Sprague-Dawley rat blood after injecting for 4 hour.; type: ADME, organism-based; in short: as §1
Rattus norvegicus [36] = organism: Rattus norvegicus; test: Biodistribution of Gd-DTA (conjugated with BSA)protein using [111In]- in mature female Sprague-Dawley rat blood after injecting for 96 hour.; type: ADME, organism-based

ID/organ (Rattus norvegicus [1]): 8.7%
ID/organ (Rattus norvegicus [2]): 0.0098%
ID/organ (Rattus norvegicus [3]): 0.227%
ID/organ (Rattus norvegicus [4]): 6.07%
ID/organ (Rattus norvegicus [5]): 0.207%
ID/organ (Rattus norvegicus [6]): 0.542%
ID/organ (Rattus norvegicus [7]): 35%
ID/organ (Rattus norvegicus [8]): 91.3%
ID/organ (Rattus norvegicus [9]): 19.1%
ID/organ (Rattus norvegicus [10]): 4.09%
ID/organ (Rattus norvegicus [11]): 0.329%
ID/organ (Rattus norvegicus [12]): 20.4%
ID/organ (Rattus norvegicus [13]): 2.37%
ID/organ (Rattus norvegicus [14]): 0.0688%
ID/organ (Rattus norvegicus [15]): 61%
ID/organ (Rattus norvegicus [16]): 0.241%
ID/organ (Rattus norvegicus [17]): 1.77%
ID/organ (Rattus norvegicus [18]): 18.6%
ID/organ (Rattus norvegicus [19]): 0.04%
ID/organ (Rattus norvegicus [20]): 2.13%
ID/organ (Rattus norvegicus [21]): 16.4%
ID/organ (Rattus norvegicus [22]): 0.114%
ID/organ (Rattus norvegicus [23]): 15.6%
ID/organ (Rattus norvegicus [24]): 0.105%
ID/organ (Rattus norvegicus [25]): 8.9%
ID/organ (Rattus norvegicus [26]): 0.02%
ID/organ (Rattus norvegicus [27]): 0.465%
ID/organ (Rattus norvegicus [28]): 0.327%
ID/organ (Rattus norvegicus [29]): 22.3%
ID/organ (Rattus norvegicus [30]): 0.109%
ID/organ (Rattus norvegicus [31]): 34.8%
ID/organ (Rattus norvegicus [32]): 99.7%
ID/organ (Rattus norvegicus [33]): 87.6%
ID/organ (Rattus norvegicus [34]): 0.0446%
ID/organ (Rattus norvegicus [35]): 0.045%
ID/organ (Rattus norvegicus [36]): 0.418%
Structure (SMILES): Nc1ccc(CC(C(=O)O)N(CCN(CC(=O)O)CC(=O)O)CCN(CC(=O)O)CC(=O)O)cc1 (stereo unspecified)
